# In the library only some 2.1% were active in any assay of this set; here they are far more common.
# EBNA-1 inhibitor: blocks EBNA-1 binding to DNA | EBNA-1 DNA binding, fluorescence polarization | inhibition, % at 14.8 µM | 300,000 tested, 0.34% active | AID 1950; in the data active means inhibition above about 28%
# MLLE-PAM2 inh: blocks PAM2 peptide binding to the PABP1 MLLE domain | P11940 | GST-MLLE / FITC-PAM2 fluorescence polarization | inhibition, % at 20 µM | 360,000 tested, 0.36% active; in the data active means inhibition above about 35%, passing the limit was not always enough;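 further: plate controls were DMSO wells with GST-MLLE for no effect and wells lacking GST-MLLE protein for full effect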
# HCV NS3 hel inh: HCV NS3 helicase inhibition; NS3 helicase DNA unwinding, Cy5 molecular beacon fluorescence; inhibition, % at 10.9 µM; 290,000 tested, 0.56% active;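 active means inhibition above the mean of all tested compounds plus 3 SD, set per campaign, cut at about 35% in these data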;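 further: 0% = DMSO wells and 100% = thioflavine S control wells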
#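 System: Hepatitis C virus NS3 helicase domain fragment enzyme | Reagent: Annealed dual-labelled DNA beacon duplex, ATP-started | Compound dosing: 10.9 µM single point, 0.8% DMSO | Incubation: 1 h reaction at 25 °C, ATP-initiated | Technique: Cy5 fluorescence | Evaluation: Percent inhibition from t60/t0 fluorescence ratio | Benchmarks: Low DMSO, high thioflavine S at 110 µM | Replication: Singlicate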
# PABP FP inh: blocks human PABP binding to poly(A) RNA. P11940. fluorescence polarization. inhibition, % at 35 µM. 290,000 tested, 1% active. AID 2014;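 further: calls also rest on retests at 20 µM and on dose response follow-up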
# ZTA counter: counter-screen for EBNA-1 inhibitors: inhibitors of Epstein-Barr virus ZTA; AID 2234; ZTA-DNA binding, fluorescence polarization; 320,000 tested, 0.15% active; inhibition, % at 11 µM; in the data active means inhibition above about 33%
# Target sequence (P03206 whole entry, looked up): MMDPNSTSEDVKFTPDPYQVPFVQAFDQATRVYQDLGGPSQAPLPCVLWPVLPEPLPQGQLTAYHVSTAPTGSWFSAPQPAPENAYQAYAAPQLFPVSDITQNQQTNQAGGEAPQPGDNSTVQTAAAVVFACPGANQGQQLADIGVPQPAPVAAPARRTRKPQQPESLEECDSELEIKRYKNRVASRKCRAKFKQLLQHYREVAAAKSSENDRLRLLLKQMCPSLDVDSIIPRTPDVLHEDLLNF
# eIF4H FP inh: inhibitors of RNA binding by human eIF4H; Q15056; eIF4H fluorescence polarization binding assay; inhibition, % at 35 µM; 290,000 tested, 0.94% active;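 further: calls also rest on retests at 20 µM and on dose response follow-up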
# The depositor's hits bear a star; u = inconclusive; x = not tested or not shown; + = active, no number. Unless noted, how the calls were made is not given here.
SMILES,EBNA-1 inhibitor,MLLE-PAM2 inh,HCV NS3 hel inh,PABP FP inh,ZTA counter,eIF4H FP inh
O=C(CN1CCN(c2ccccc2O)CC1)Nc1ccc2c(c1)CCC2,-3,-7,-17,87*,4,2.2*
CCN1C/C(=C/c2cccs2)c2nc3ccccc3c(C(=O)O)c2C1,0,46,-29,72*,-16,62*
Cc1ccc(NC(=O)CNc2ccc(OC(C)C)cc2)cc1,-3,0,2,10,-3,1
COc1ccc(-n2c(Cc3cccn3C)nnc2SCC(=O)Nc2ccc3c(c2)OCCO3)cc1,7,-6,14,-10,13,2
O=C(Nc1cccc(N=Cc2cc(Br)cc(Br)c2O)c1)c1ccco1,3,-8,19,+,10,u
Cc1c(N)cc(N)cc1C(=O)O,13,0,16,50*,1,83*
CC1=C(C(=O)OCCOC(C)C)C(c2cc3c(cc2Br)OCO3)C2=C(CCCC2=O)N1 (stereo not given),-6,67*,-1,6,7,10
COc1ccccc1-c1c(C#N)c(SCC(=O)N2CCCC2)nc(C)c1C(N)=O,x,x,3,3,x,1
O=C(Nc1ccccc1Oc1ccccc1)C1CCCC1,-2,11,7,-5,4,-7
CCOC(=O)c1c2c3c(cccc3n(C)c1=O)C(=O)c1ccccc1-2,-7,62*,-59,-16,6,-9
CC(/C=C1\SC(=S)N(NS(=O)(=O)c2ccccc2)C1=O)=C\c1ccccc1,9,9,31,15,19,5
CCc1nc(SCC(=O)O)c(C#N)c2c1CCCC2,9,13,-3,7,-2,5
COc1ccccc1C(=O)NC(=S)N1CCCc2ccccc21,3,17,-1,57*,18,32
Cc1ccccc1N=C(N)Nc1ccccc1C,x,58*,x,x,-15,x
COc1ccccc1NC(=O)c1cc2ccccc2o/c1=N\O,42*,7,x,0,14,1
CCCCn1c(=O)[nH]c2nc3cc(NC(C)=O)ccc3nc2c1=O,0,59,25,58*,0,98*
CCCn1nnnc1NC(=O)c1cc(Cl)ccc1Cl,1,4,9,6,-14,1
COC(=O)c1cc(CNC(=O)c2ccc(N3CCCC3)c([N+](=O)[O-])c2)ccc1OC,3,4,-2,54*,-9,22
CCNc1nc(SCC(N)=O)nc2sc3c(c12)CCN(C)C3,x,37,25,42*,x,98
COc1ccc(-c2nc(CS(=O)CC(=O)NCC3CCCO3)c(C)o2)cc1 (stereo not given),1,14,5,3,0,0
COc1ccc(CNC(=O)CN(Cc2ccc(Cl)cc2)C(=O)c2csnn2)cc1,-16,36*,-2,4,6,-6
COCCNC(=O)C(OC(=O)c1cc2oc(C)cc2n1C)C(C)C (stereo not given),-17,-3,3,5,8,-5
C=CCN1CN(S(=O)(=O)c2cccs2)c2nc3ccccc3nc21,0,-15,-6,98*,0,82*
O=[N+]([O-])c1c(Nc2ccccc2)ccc2nonc12,11,8,-2,-16,7,-5
Cc1ccc(C)c(NC(=O)CSc2nnc(CNC(=O)c3ccco3)o2)c1,1,5,-3,18,-2,-4
SMILES,EBNA-1 inhibitor,MLLE-PAM2 inh,HCV NS3 hel inh,PABP FP inh,ZTA counter,eIF4H FP inh
Cc1cc(Sc2nc(N)ncc2[N+](=O)[O-])ncn1,3,26,3,9,-6,8
N#Cc1ccccc1S(=O)(=O)N1CCN(CC(O)c2ccccc2)CC1 (stereo not given),11,9,1,56,5,7.2*
CC(C)[C@H](NC(=O)OC(C)(C)C)c1nnc(SCc2cccc(F)c2)o1,-2,-67,-14,1,10,-3
Cc1ccc(Nc2nnc(SCC(=O)NCCN3C(=O)CSC3=O)s2)cc1C,14,-83,13,121*,6,-3
O=c1[nH]c2cc3c(cc2cc1CN(Cc1cccnc1)Cc1nnnn1Cc1ccco1)OCCO3,-3,-14,-3,89*,0,71*
O=C(O)C1Nc2ccc(OC(F)(F)F)cc2C2C=CCC12 (stereo not given),3,x,x,x,3,x
O=C(NNC(=O)c1cccs1)c1ccc(Br)cc1,-6,-9,-6,9,-7,-7
CCN1CCN(c2ncc(C(=O)Nc3cc(Cl)ccc3OC)c3ccccc23)CC1,-1,4,-62,-1,-2,-1
CSc1nsc(SCC(=O)NCc2ccccc2)n1,7,40*,10,2,7,5
CCN(CC)CCCNC(=O)c1cc(Cl)c(NC(=O)C2=C(C)OCCS2)cc1OC,4,-12,-9,55*,0,93*
O=C(NNc1nc2ccccc2s1)Nc1ccc(F)cc1,-5,-3,-7,0,-4,4
Cc1ccc(C(=O)NCCn2c(N)c(C#N)c3nc4ccccc4nc32)cc1,-1,-12,7,+,19,56*
CCOC(=O)CNc1nnc(SCC(=O)OCC)[nH]c1=O,7,46*,7,5,0,0
Cc1ccc(-n2nc3c(=O)n(CC(=O)NCc4cccs4)nc(C)c3c2C)cc1,-4,-2,-3,1,6,-2
Cc1ccccc1SCC(=O)NC1CCOC1=O (stereo not given),3,40*,4,2,-10,4
COc1ccc2[nH]c(=O)c(C(c3nnnn3C3CCCCC3)N3CCN(C)CC3)cc2c1 (stereo not given),-6,0,3,-4,-21,-10
COC(=O)C1=C(C)N(C)C(=O)/C1=C\c1ccco1,1,11,3,7,7,-2
O=C(NC(=S)NNS(=O)(=O)c1ccccc1)c1cccnc1,9,48*,-1,3,0,24
CC[n+]1c(/C=C(/C)SC)sc2ccccc21,7,46*,3,0,-10,4
CN(C)CC#CCC(O)(c1ccccc1)C1CCCCC1 (stereo not given),1,8,-13,10,12,-9
O=C(Cn1cnc2cc([N+](=O)[O-])ccc2c1=O)Nc1cccc(S(=O)(=O)N2CCOCC2)c1,-11,-15,0,10,0,14
COC(=O)c1cc(NC(=S)N2CCN(c3ccccn3)CC2)cc(C(=O)OC)c1,-8,-95,5,-7,20,-8
Cc1ccccc1Nc1nnc(SCc2nc3ccccc3c(=O)[nH]2)s1,-5,x,15,-10,-16,-10
CCOC(=O)c1sc2nc3c(SCCC#N)cc(C(=O)c4cc(F)ccc4O)cn3c(=O)c2c1C,-11,-33,18,-10,13,27
